Measurements from different studies.
Compare with care: the assays were run in different laboratories.
Target: Cytochrome P450 1A2 (CYP1A2, Homo sapiens, UniProt P05177)

| Compound | test | test system | setting | endpoint | value |
| --- | --- | --- | --- | --- | --- |
| C=CC(=O)Nc1cc(Nc2nccc(Nc3cc(Cl)c(F)cc3C(C)(C)O)n2)c(OC)cc1N1CC[C@@H](N(C)C)C1 | enzyme activity, inhibitor | human, liver microsomes | 10 µM | inhibition | < 20% |
| COc1ccc(CNC(=O)c2ccc(CNCc3cnc4nc(N)nc(N)c4n3)cc2)cc1 | enzyme activity, inhibitor, luciferase |  | 10 µM | inhibition | -18.9% |
| CCc1cc(/C(C)=N/OCc2ccc(C3CCCCC3)c(C(F)(F)F)c2)ccc1CN1CC(C(=O)O)C1 | enzyme activity, inhibitor | human, liver microsomes | 200 µM, 20 min | inhibition | -193% |
| COc1ccc(Oc2ccc(CNCc3cnc4nc(N)nc(N)c4n3)cc2)cc1 | enzyme activity, inhibitor, luciferase |  | 10 µM | inhibition | -5.44% |
| O=C(Nc1c2c(cc3c1CCC3)CCC2)NS(=O)(=O)/C=C/c1nccs1 | enzyme activity, inhibitor | human, liver microsomes | 10 µM, pH 7.4 | inhibition | 9.5% |
| C=C[C@H]1C[N@@]2CC[C@H]1C[C@@H]2[C@@H](O)c1ccnc2ccc(OC)cc12 | enzyme activity, inhibitor | human, liver microsomes | 10 µM | inhibition | -5% |
| N=C(N)N1CC=C(c2coc(C(=O)Nc3ccc(C4=CCN(C(=N)N)CC4)c(F)c3)c2)CC1 | enzyme activity, inhibitor | liver microsomes | 10 µM | inhibition | 0% |
| Cc1ccc(C(=O)N2CCOC[C@H]2Cc2cccc(-n3nccn3)c2)c(-n2nccn2)c1 | enzyme activity, inhibitor | human, liver microsomes | 100 µM | inhibition | 23% |
| COc1ccc(CNC(=O)c2ccc(CNCc3cnc4nc(N)nc(N)c4n3)cc2)cc1OC | enzyme activity, inhibitor, luciferase |  | 10 µM | inhibition | -18.2% |
| CON=C(N)c1ccc(-c2ccc(-c3ccc(C(N)=NOC)cc3)o2)cc1 | enzyme activity, substrate |  |  | Km | 0.4 µM |
| COc1ccc(Oc2ccc(CN(Cc3ccccc3)Cc3cnc4nc(N)nc(N)c4n3)cc2)cc1 | enzyme activity, inhibitor, luciferase |  | 10 µM | inhibition | -21.8% |
| Cc1cccc(F)c1N1CCC(N2Cc3cn(CC(C)(F)F)nc3N(Cc3ccccc3C(F)(F)F)C2=O)CC1 | enzyme activity, inhibitor | human, liver microsomes |  | IC50 | > 10 µM |
| O=C(N[C@H](Cc1c[nH]c2ccccc12)C(=O)Nc1ccncc1)c1ccc(-c2cc(F)ccc2F)cc1F | enzyme activity, inhibitor | human, liver microsomes | 1 µM | inhibition | 3% |
| CC(=O)N1CCN(c2ccc(OCC3COC(Cn4ccnc4)(c4ccc(Cl)cc4Cl)O3)cc2)CC1 (stereo not drawn) | enzyme activity, inhibitor | human, liver microsomes | 1 µM | inhibition | -6% |
| N[C@@H](COCc1ccccc1)C(=O)Nc1nc2ccc(OC(F)(F)F)cc2s1 | metabolic stability | human, liver microsomes | 1 µM, 0 h, pH 7.4 | compound remaining | 100% |
| CC1(CO)C(O[C@@H]2O[C@H](C(=O)O)[C@@H](O)[C@H](O)[C@H]2O)CC[C@@]2(C)C1CC[C@]1(C)C2CC=C2[C@H]3CC(C)(C)[C@H](O)[C@@H](O)[C@]3(CO)[C@H](O)C[C@]21C (stereo partly drawn) | enzyme activity, inhibitor, mass spectrometry | human, liver microsomes |  | IC50 | > 90 µg/mL |
| N=C(N)NCc1ccc(NC(=O)C23CCC(C(=O)Nc4ccc(C5=CCN(C(=N)N)CC5)cc4)(CC2)CC3)cc1 | enzyme activity, inhibitor | liver microsomes | 10 µM | inhibition | 0% |
| Nc1nc(N)c2nc(CNc3ccc(C(=O)N4CCC(C(=O)O)CC4)cc3)cnc2n1 | enzyme activity, inhibitor, luciferase |  | 10 µM | inhibition | -33.3% |
